# “Also recorded” adds a separate entry of the source.
# Experiment: Safety and tolerability in iMATRIX-cobi Phase I/II study
# Assay type: in vivo, human
# Method in brief: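 Patients aged 6 months to <30 years with relapsed/refractory solid tumors with MAPK pathway involvement. Oral test compound (20-mg tablet or suspension, with/without food) on Days 1–21 of 28-day cycles. Cumulative weekly weight-based dose rounded to 20 mg, capped at 60 mg/day. Rolling 6 escalation in cohorts of 3–6. Eye exams including OCT at baseline, cycle 1 Days 8/15, and each later cycle Day 1. All dosed patients evaluated.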
# [1] = Dose escalation tablet (n = 18)
smiles,measurement,setting,value
O=C(c1ccc(F)c(F)c1Nc1ccc(I)cc1F)N1CC(O)([C@@H]2CCCCN2)C1 [cobimetinib],"Treatment-related AE: Encephalopathy, G3",[1],1 (6) n (%)
same,"Treatment-related AE: Encephalopathy, G4",[1],0 n (%)
same,"Treatment-related AE: Erythema, G1",[1],2 (11) n (%)
same,"Treatment-related AE: Erythema, G2",[1],0 n (%)
same,"Treatment-related AE: Erythema, G3",[1],0 n (%)
same,"Treatment-related AE: Erythema, G4",[1],0 n (%)
same,"Treatment-related AE: Fatigue, G1",[1],2 (11) n (%)
same,"Treatment-related AE: Fatigue, G2",[1],0 n (%)
same,"Treatment-related AE: Fatigue, G3",[1],0 n (%)
same,"Treatment-related AE: Fatigue, G4",[1],0 n (%)
same,"Treatment-related AE: Headache, G1",[1],1 (6) n (%)
same,"Treatment-related AE: Headache, G2",[1],0 n (%)
same,"Treatment-related AE: Headache, G3",[1],1 (6) n (%)
same,"Treatment-related AE: Headache, G4",[1],0 n (%)
same,"Treatment-related AE: Nausea, G1",[1],3 (17) n (%)
same,"Treatment-related AE: Nausea, G2",[1],0 n (%)
same,"Treatment-related AE: Nausea, G3",[1],0 n (%)
same,"Treatment-related AE: Nausea, G4",[1],0 n (%)
same,"Treatment-related AE: Paronychia, G1",[1],0 n (%)
same,"Treatment-related AE: Paronychia, G2",[1],0 n (%)
same,"Treatment-related AE: Paronychia, G3",[1],0 n (%)
same,"Treatment-related AE: Paronychia, G4",[1],0 n (%)
same,"Treatment-related AE: Rash, G1",[1],3 (17) n (%)
same,"Treatment-related AE: Rash, G2",[1],0 n (%)
same,"Treatment-related AE: Rash, G3",[1],0 n (%)
same,"Treatment-related AE: Rash, G4",[1],0 n (%)
same,"Treatment-related AE: Transaminases increased, G1",[1],0 n (%)
same,"Treatment-related AE: Transaminases increased, G2",[1],0 n (%)
same,"Treatment-related AE: Transaminases increased, G3",[1],0 n (%)
same,"Treatment-related AE: Transaminases increased, G4",[1],0 n (%)
same,"Treatment-related AE: Vomiting, G1",[1],1 (6) n (%)
same,"Treatment-related AE: Vomiting, G2",[1],2 (11) n (%)
same,"Treatment-related AE: Vomiting, G3",[1],0 n (%)
same,"Treatment-related AE: Vomiting, G4",[1],0 n (%)
same,"Treatment-related AE: Weight increased, G1",[1],0 n (%)
same,"Treatment-related AE: Weight increased, G2",[1],0 n (%)
same,"Treatment-related AE: Weight increased, G3",[1],1 (6) n (%)
same,"Treatment-related AE: Weight increased, G4",[1],0 n (%)
same,"Any treatment-related AE, G1",Dose expansion (n = 12),3 (25) n (%)
same,"Any treatment-related AE, G2",Dose expansion (n = 12),3 (25) n (%)
same,"Any treatment-related AE, G3",Dose expansion (n = 12),3 (25) n (%)
same,"Any treatment-related AE, G4",Dose expansion (n = 12),2 (17) n (%)
same,"Treatment-related AE: ALT increased, G1",Dose expansion (n = 12),1 (8) n (%)
same,"Treatment-related AE: ALT increased, G2",Dose expansion (n = 12),0 n (%)
same,"Treatment-related AE: ALT increased, G3",Dose expansion (n = 12),0 n (%)
same,"Treatment-related AE: ALT increased, G4",Dose expansion (n = 12),0 n (%)
same,"Treatment-related AE: AST increased, G1",Dose expansion (n = 12),1 (8) n (%)
same,"Treatment-related AE: AST increased, G2",Dose expansion (n = 12),0 n (%)
same,"Treatment-related AE: AST increased, G3",Dose expansion (n = 12),1 (8) n (%)
same,"Treatment-related AE: AST increased, G4",Dose expansion (n = 12),0 n (%)
same,"Treatment-related AE: Abdominal pain, G1",Dose expansion (n = 12),3 (25) n (%)
same,"Treatment-related AE: Abdominal pain, G2",Dose expansion (n = 12),0 n (%)
same,"Treatment-related AE: Abdominal pain, G3",Dose expansion (n = 12),0 n (%)
same,"Treatment-related AE: Abdominal pain, G4",Dose expansion (n = 12),0 n (%)
same,"Treatment-related AE: Anemia, G1",Dose expansion (n = 12),1 (8) n (%)
same,"Treatment-related AE: Anemia, G2",Dose expansion (n = 12),0 n (%)
same,"Treatment-related AE: Anemia, G3",Dose expansion (n = 12),1 (8) n (%)
same,"Treatment-related AE: Anemia, G4",Dose expansion (n = 12),0 n (%)
same,"Treatment-related AE: Asthenia, G1",Dose expansion (n = 12),0 n (%)
same,"Treatment-related AE: Asthenia, G2",Dose expansion (n = 12),0 n (%)
same,"Treatment-related AE: Asthenia, G3",Dose expansion (n = 12),1 (8) n (%)
same,"Treatment-related AE: Asthenia, G4",Dose expansion (n = 12),0 n (%)
same,"Treatment-related AE: Blood CPK increased, G1",Dose expansion (n = 12),0 n (%)
same,"Treatment-related AE: Blood CPK increased, G2",Dose expansion (n = 12),0 n (%)
same,"Treatment-related AE: Blood CPK increased, G3",Dose expansion (n = 12),1 (8) n (%)
same,"Treatment-related AE: Blood CPK increased, G4",Dose expansion (n = 12),1 (8) n (%)
same,"Treatment-related AE: Chorioretinopathy, G1",Dose expansion (n = 12),0 n (%)
same,"Treatment-related AE: Chorioretinopathy, G2",Dose expansion (n = 12),0 n (%)
same,"Treatment-related AE: Chorioretinopathy, G3",Dose expansion (n = 12),0 n (%)
same,"Treatment-related AE: Chorioretinopathy, G4",Dose expansion (n = 12),0 n (%)
same,"Treatment-related AE: Constipation, G1",Dose expansion (n = 12),0 n (%)
same,"Treatment-related AE: Constipation, G2",Dose expansion (n = 12),0 n (%)
same,"Treatment-related AE: Constipation, G3",Dose expansion (n = 12),0 n (%)
same,"Treatment-related AE: Constipation, G4",Dose expansion (n = 12),0 n (%)
same,"Treatment-related AE: Decreased appetite, G1",Dose expansion (n = 12),1 (8) n (%)
same,"Treatment-related AE: Decreased appetite, G2",Dose expansion (n = 12),0 n (%)
same,"Treatment-related AE: Decreased appetite, G3",Dose expansion (n = 12),0 n (%)
same,"Treatment-related AE: Decreased appetite, G4",Dose expansion (n = 12),0 n (%)
same,"Treatment-related AE: Dermatitis acneiform, G1",Dose expansion (n = 12),1 (8) n (%)
same,"Treatment-related AE: Dermatitis acneiform, G2",Dose expansion (n = 12),0 n (%)
same,"Treatment-related AE: Dermatitis acneiform, G3",Dose expansion (n = 12),0 n (%)
same,"Treatment-related AE: Dermatitis acneiform, G4",Dose expansion (n = 12),0 n (%)
same,"Treatment-related AE: Diarrhea, G1",Dose expansion (n = 12),4 (33) n (%)
same,"Treatment-related AE: Diarrhea, G2",Dose expansion (n = 12),0 n (%)
same,"Treatment-related AE: Diarrhea, G3",Dose expansion (n = 12),0 n (%)
same,"Treatment-related AE: Diarrhea, G4",Dose expansion (n = 12),0 n (%)
same,"Treatment-related AE: Dry skin, G1",Dose expansion (n = 12),1 (8) n (%)
same,"Treatment-related AE: Dry skin, G2",Dose expansion (n = 12),0 n (%)
same,"Treatment-related AE: Dry skin, G3",Dose expansion (n = 12),0 n (%)
same,"Treatment-related AE: Dry skin, G4",Dose expansion (n = 12),0 n (%)
same,"Treatment-related AE: Encephalopathy, G1",Dose expansion (n = 12),0 n (%)
same,"Treatment-related AE: Encephalopathy, G2",Dose expansion (n = 12),0 n (%)
same,"Treatment-related AE: Encephalopathy, G3",Dose expansion (n = 12),0 n (%)
same,"Treatment-related AE: Encephalopathy, G4",Dose expansion (n = 12),1 (8) n (%)
same,"Treatment-related AE: Erythema, G1",Dose expansion (n = 12),0 n (%)
same,"Treatment-related AE: Erythema, G2",Dose expansion (n = 12),0 n (%)
same,"Treatment-related AE: Erythema, G3",Dose expansion (n = 12),0 n (%)
same,"Treatment-related AE: Erythema, G4",Dose expansion (n = 12),0 n (%)
same,"Treatment-related AE: Fatigue, G1",Dose expansion (n = 12),2 (17) n (%)
same,"Treatment-related AE: Fatigue, G2",Dose expansion (n = 12),0 n (%)
same,"Treatment-related AE: Fatigue, G3",Dose expansion (n = 12),0 n (%)
same,"Treatment-related AE: Fatigue, G4",Dose expansion (n = 12),0 n (%)
same,"Treatment-related AE: Headache, G1",Dose expansion (n = 12),1 (8) n (%)
same,"Treatment-related AE: Headache, G2",Dose expansion (n = 12),0 n (%)
same,"Treatment-related AE: Headache, G3",Dose expansion (n = 12),0 n (%)
same,"Treatment-related AE: Headache, G4",Dose expansion (n = 12),0 n (%)
same,"Treatment-related AE: Nausea, G1",Dose expansion (n = 12),1 (8) n (%)
same,"Treatment-related AE: Nausea, G2",Dose expansion (n = 12),0 n (%)
same,"Treatment-related AE: Nausea, G3",Dose expansion (n = 12),0 n (%)
same,"Treatment-related AE: Nausea, G4",Dose expansion (n = 12),0 n (%)
same,"Treatment-related AE: Paronychia, G1",Dose expansion (n = 12),0 n (%)
same,"Treatment-related AE: Paronychia, G2",Dose expansion (n = 12),0 n (%)
same,"Treatment-related AE: Paronychia, G3",Dose expansion (n = 12),0 n (%)
same,"Treatment-related AE: Paronychia, G4",Dose expansion (n = 12),0 n (%)
same,"Treatment-related AE: Rash, G1",Dose expansion (n = 12),0 n (%)
same,"Treatment-related AE: Rash, G2",Dose expansion (n = 12),1 (8) n (%)
same,"Treatment-related AE: Rash, G3",Dose expansion (n = 12),0 n (%)
same,"Treatment-related AE: Rash, G4",Dose expansion (n = 12),0 n (%)
same,"Treatment-related AE: Transaminases increased, G1",Dose expansion (n = 12),0 n (%)
same,"Treatment-related AE: Transaminases increased, G2",Dose expansion (n = 12),0 n (%)
same,"Treatment-related AE: Transaminases increased, G3",Dose expansion (n = 12),0 n (%)
same,"Treatment-related AE: Transaminases increased, G4",Dose expansion (n = 12),0 n (%)
same,"Treatment-related AE: Vomiting, G1",Dose expansion (n = 12),4 (33) n (%)
same,"Treatment-related AE: Vomiting, G2",Dose expansion (n = 12),0 n (%)
same,"Treatment-related AE: Vomiting, G3",Dose expansion (n = 12),0 n (%)
same,"Treatment-related AE: Vomiting, G4",Dose expansion (n = 12),0 n (%)
same,"Treatment-related AE: Weight increased, G1",Dose expansion (n = 12),0 n (%)
same,"Treatment-related AE: Weight increased, G2",Dose expansion (n = 12),0 n (%)
same,"Treatment-related AE: Weight increased, G3",Dose expansion (n = 12),1 (8) n (%)
same,"Treatment-related AE: Weight increased, G4",Dose expansion (n = 12),0 n (%)
same,AESI aspartate aminotransferase increased,dose escalation suspension,12%
same,AESI epistaxis,dose escalation suspension,12%
same,AESI aspartate aminotransferase increased,dose escalation tablet,6%
same,AESI epistaxis,dose escalation tablet,17%
same,Deaths on study,"eleven deaths, all due to PD",20%
same,AESI aspartate aminotransferase increased,expansion,17%
same,AESI creatine phosphokinase increased,expansion,17%
same,Adverse events of special interest (AESI),expansion,50%
same,TRAEs leading to cobimetinib withdrawal,expansion,8%
same,TRAEs leading to cobimetinib withdrawal,"overall, six patients",11%
same,Patients with DLTs,"six patients, dose escalation, cycle 1",11%
same,Adverse events of special interest (AESI),suspension dose escalation,50%
same,TRAEs leading to cobimetinib withdrawal,suspension dose escalation,15%
same,TRAEs leading to cobimetinib withdrawal (events),"suspension dose escalation, 1.0 mg/kg",grade 2 epitheliopathy/keratitis
same,TRAEs leading to cobimetinib withdrawal (events),"suspension dose escalation, 1.33 mg/kg",grade 4 chorioretinopathy; also recorded: grade 2 ECG QT prolonged; also recorded: grade 1 serous retinal detachment
same,"Pediatric recommended Phase II dose (RP2D), suspension","suspension, Days 1–21 of 28-day cycle",1.0 mg/kg
same,TRAEs leading to cobimetinib withdrawal,tablet dose escalation,6%
same,TRAEs leading to cobimetinib withdrawal (events),"tablet dose escalation, 1.0 mg/kg",grade 2 retinal detachment
same,"Pediatric recommended Phase II dose (RP2D), tablet","tablet, Days 1–21 of 28-day cycle",0.8 mg/kg

# — PMC9217999 (Targeted Oncology, 2022)
